CHOP inh: blocks CHOP induction under ER stress | inhibition, % at 10 µM | CHO-K1 CHOP-promoter luciferase, tunicamycin-induced, 15-18 h | 3.8% of 220,000 active;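 active means compounds that reduced the stress-induced luciferase reporter signal by more than about 70% of percent inhibition, limit read from the data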
UPR CHOP act: apoptotic UPR (CHOP) activation. CHO-CHOP luciferase reporter, luminescence; percent of tunicamycin response over DMSO baseline. 0.34% of 330,000 active. activation, % at 10 µM;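 active means at 10 µM dose, activation of 40% or more, normalized to positive control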
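Test system: CHO-CHOP cells, stable luciferase reporter of PERK-eIF2a-CHOP signalling | Quantity: 500 CHO-CHOP cells per well | Buffer or medium: F12 plus 10% serum | Compound dosing: 10 µM single point, 0.5% DMSO | Schedule: 6 h compound treatment, 37 °C | Signal: Luciferase luminescence | Control set: Tunicamycin high control, DMSO low control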
TMEM16A inh: mouse TMEM16A channel inhibition, primary screen. AID 588511. normalized B-score (activity score, 25-100; higher = stronger inhibition) at 10 µM. 1.2% of 310,000 active. HEK293 TMEM16A/YFP iodide influx fluorescence, ionomycin;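 active means ratio plate-corrected score three or more library SD toward inhibition, starting fluorescence score within five deviations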;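 further: score derived from kinetic fluorescence span divided by baseline fluorescence per well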
UPR XBP1 act: activators of adaptive arm of unfolded protein response (XBP1). CHO-XBP1 luciferase reporter, IRE1-XBP1 UPR activation, luminescence; percent of tunicamycin response, DMSO as zero. activation, % at 20 µM. 0.33% of 330,000 active;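 active means versus positive control, 20 µM dose yields 30% or more activation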
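incubation = overnight seeding at 37 °C, 6 h compound treatment at 37 °C | assay system = CHO-XBP1 cells stably carrying IRE1-XBP1-driven luciferase reporter | input = 1000 cells per well | detection = luciferase luminescence | dosing = single point, 20 µM final compound, 1% DMSO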
ANO1 activ: mouse TMEM16A channel activation, primary screen. Q8BHY3. HEK293 TMEM16A/YFP-H148Q/I152L, iodide quench fluorescence; stronger effect = lower value. B-score at 10 µM. 0.3% of 340,000 active;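 active means fluorescence-ratio B-score plate-corrected deviation score at least 3 library SD below zero, with starting fluorescence score within 5 deviations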;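 further: channel opened by trigger with iodide after compound preincubation; score built on the fluorescence ratio of max minus min over baseline; more negative score means more quench and so TMEM16A activation or potentiation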
Lipid droplet: modulators of hepatic lipid droplet formation; AML12 mouse hepatocytes, oleate lipid droplets, BODIPY imaging; 0.4% of 240,000 active; AID 1656; inhibition, % at 6.5 µM;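 active means lipid droplet intensity inhibited by at least 50%, with more than 500 cells counted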
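Assay system: AML12 hepatocytes (mouse); Probe or stimulus: oleic acid at 100 µM to induce lipid droplet formation; Dosing: compound at 6.5 µM only; Schedule: compound with oleate, overnight; Detection: fluorescence imaging, 20x objective, two fields per well; Measure: % inhibition of lipid droplet signal.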
TMEM16A reconf: TMEM16A (mouse) chloride channel inhibition, re-confirmation; shares compounds with TMEM16A inh; HEK293 TMEM16A/YFP-H148Q, iodide quench fluorescence; ionomycin added to raise cell calcium; inhibition, % at 10 µM; 39% of 2,300 active; AID 652189;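 active means mean duplicate percent inhibition, scaled so buffer wells are 0 and the reference blocker 100, over three buffer SD above buffer mean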
TMEM16A Ca cntr: calcium mobilization counter-screen hit for TMEM16A inhibitor series; shares compounds with TMEM16A inh; TMEM16A/YFP HEK293, Fluo4 calcium mobilization; calcium response (% of ionomycin), % at 10 µM; 2% of 2,300 active; AID 652231;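 active means duplicate-averaged calcium signal over 20% of the ionomycin maximum, relative to buffer baseline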;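 further: each well's signal is peak minus trough fluorescence divided by its pre-addition baseline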
YFP-HEK293 quench: counter-screen for TMEM16A inhibitors: effect in parental YFP-HEK293 cells; iodide YFP quench, ionomycin; shares compounds with TMEM16A inh; YFP ratio F(max-min)/F0 at 10 µM; 2,300 tested, under 10 active;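 active means yellow fluorescent protein signal ratio exceeding the buffer control mean by over 5 SD of those controls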;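 further: ratio is mean of duplicate wells from kinetic YFP trace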
ClC-1 rat inh: blocks the rat ClC-1 voltage-dependent chloride channel. 2,300 tested, under 10 active. CHO ClC-1-YFP, iodide influx fluorescence quench; iodide control reads 0, buffer control 100. shares compounds with TMEM16A inh. ratio percent, % at 10 µM;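 active means duplicate-mean ratio percent above the mean of iodide-only control wells, which defines zero, plus 5 of their SD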;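 further: higher percent means stronger block of ClC-1 iodide influx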
Target sequence (P35524 whole entry, looked up): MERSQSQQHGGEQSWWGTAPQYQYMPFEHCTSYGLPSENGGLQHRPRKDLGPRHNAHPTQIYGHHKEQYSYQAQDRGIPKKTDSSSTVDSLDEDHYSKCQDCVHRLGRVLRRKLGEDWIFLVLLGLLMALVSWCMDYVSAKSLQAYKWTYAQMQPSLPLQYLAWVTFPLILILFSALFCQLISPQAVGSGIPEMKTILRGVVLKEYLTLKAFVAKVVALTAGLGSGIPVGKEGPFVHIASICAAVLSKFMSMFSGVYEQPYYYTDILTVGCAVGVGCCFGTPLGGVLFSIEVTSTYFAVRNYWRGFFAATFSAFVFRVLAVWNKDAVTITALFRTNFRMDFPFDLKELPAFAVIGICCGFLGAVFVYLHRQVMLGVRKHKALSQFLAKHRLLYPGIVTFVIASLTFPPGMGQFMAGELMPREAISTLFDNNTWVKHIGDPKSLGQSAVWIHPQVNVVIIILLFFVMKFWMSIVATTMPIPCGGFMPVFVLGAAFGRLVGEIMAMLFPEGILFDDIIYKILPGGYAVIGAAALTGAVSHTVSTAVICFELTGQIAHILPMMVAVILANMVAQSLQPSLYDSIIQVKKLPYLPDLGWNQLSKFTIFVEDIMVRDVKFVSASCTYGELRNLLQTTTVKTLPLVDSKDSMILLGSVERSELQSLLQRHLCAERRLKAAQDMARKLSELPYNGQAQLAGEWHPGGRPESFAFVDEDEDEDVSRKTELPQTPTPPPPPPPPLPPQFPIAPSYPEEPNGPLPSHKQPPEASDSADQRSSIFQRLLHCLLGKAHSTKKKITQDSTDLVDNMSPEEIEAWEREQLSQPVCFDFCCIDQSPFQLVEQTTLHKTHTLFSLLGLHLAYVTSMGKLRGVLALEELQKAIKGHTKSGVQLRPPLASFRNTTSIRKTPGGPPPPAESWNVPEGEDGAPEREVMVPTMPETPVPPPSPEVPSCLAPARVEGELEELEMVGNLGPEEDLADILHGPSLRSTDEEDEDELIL
Hits are given with their value; – = inactive; · = no result given. Most compounds without a hit are left out; they make up all but 4.2% or so of the library.

SMILES	CHOP inh	UPR CHOP act	TMEM16A inh	UPR XBP1 act	ANO1 activ	Lipid droplet	TMEM16A reconf	TMEM16A Ca cntr	YFP-HEK293 quench	ClC-1 rat inh
CSc1nc(O)c(Nc2ccccc2)c(=O)[nH]1	·	·	·	·	–	·	·	·	·	·
COc1ccc(C(=O)C2CCCN(S(=O)(=O)c3ccc(C(C)=O)cc3)C2)c(C)c1 (stereo not given)	·	–	25	–	–	–	30.0%	–	–	–
CCN(CC)c1ccc(/C=N/NC(=O)CNC(=O)C2COc3ccccc3O2)c(O)c1 (stereo not given)	·	–	–	–	–	–	·	·	·	·
COC(=O)c1ccc(CNC(=O)COC(=O)CC23CC4CC(CC(Br)(C4)C2)C3)cc1	–	–	25	–	–	–	–	–	–	–
Cn1c(N2CCN(C(c3ccccc3)c3ccccc3)CC2)nc2c1c(=O)[nH]c(=O)n2C	·	–	–	–	–	–	·	·	·	·
CCc1nc(SCc2nnc(-c3ccc(C)cc3)o2)c2c(C)c(C)sc2n1	·	–	–	–	·	·	–	–	–	–
CCCc1cc2nnc(SCC(=O)N(C)C3CCCCC3)n2c(N)n1	·	–	–	–	–	–	·	·	·	·
Cc1sc2ncnc(N3CCN(S(=O)(=O)c4ccc(Br)cc4)CC3)c2c1C	·	–	25	–	–	–	30%	–	–	–
Cc1cc(C)c2nc(SC(C)C#N)cc(C)c2c1 (stereo not given)	–	–	100	–	–	–	–	–	–	–
O=C(CSc1nnc(Nc2ccccc2)s1)Nc1ccc(S(=O)(=O)N2CCOCC2)cc1	–	–	25	–	–	–	–	–	–	–
COc1ccc(CCNC(=O)CSc2nc(=O)n3cc(C)ccc3n2)cc1OC	·	–	–	–	–	·	·	·	·	·
CCOc1ccc(-c2nnn(CC(=O)c3ccc4c(c3)OCCO4)n2)cc1OCC	–	–	25	–	–	·	18%	–	–	–
CCOC(=O)c1cnc2c(-c3ccccc3)c(C)nn2c1N	–	–	–	–	–	–	·	·	·	·
CCOC(=O)Cc1ccc(NC(=O)c2ccc(C(C)(C)C)cc2)cc1	85.5	–	100	–	–	–	32.5%	–	–	–
CCN(C(=O)COC(=O)/C=C/c1ccc(OC(F)F)c(OC)c1)C1CCS(=O)(=O)C1 (stereo not given)	·	–	·	–	–	·	·	·	·	·
O=C(NC(=O)c1cc([N+](=O)[O-])ccc1Cl)C1=C(N2CCCC2)COC1=O	·	–	·	–	–	·	·	·	·	·
CC1(C)C(CO)=CC(=O)C2=C1SCC(=O)N2	–	–	100	–	–	·	–	–	–	–
CCN(CC)C(=O)/C(=C\c1ccc(Br)cc1)NC(=O)c1ccccc1OC	–	–	–	–	–	·	·	·	·	·
Cc1cccc2c(SCC(N)=O)nc(-c3ccccc3)nc12	·	–	100	–	–	–	–	–	–	–
COc1ccc(CCNc2nc(-c3sc(C)nc3C)cs2)cc1OC	–	–	100	–	–	·	34.0%	–	–	–
Cc1ccccc1OCC(=O)N(Cc1ccc(N(C)C)cc1)C1CCS(=O)(=O)C1 (stereo not given)	–	–	100	–	–	·	–	–	–	–
Cc1cc(Cl)c(S(=O)(=O)N2CCCC2)cc1OCC(=O)NC1CCCCC1	–	–	100	–	–	–	22%	–	–	–
O=C(c1ccc(F)cc1)n1ccc(-c2cnc(-c3ccccc3)s2)n1	–	–	–	–	–	–	·	·	·	·
